Values after ≈ are worked out from the molar mass of the structure shown.
What was measured:
Type in all cases: functional
Enterococcus faecium [1] = experiment: Antibacterial activity tested against Enterococcus faecium; Range is 1-32 ug/mL
Escherichia coli [2] = experiment: Antibacterial activity tested against Escherichia coli ATCC 8739
Method in brief: (§1)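 MICs (µg/mL) determined by conventional agar dilution against a panel of eight Gram-negative and five Gram-positive reference strains.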

Enterococcus faecalis [3] = experiment: Antibacterial activity tested against Enterococcus faecalis
Escherichia coli [4] = experiment: Antibacterial activity tested against Escherichia coli ISF 432; method in brief: as §1
Escherichia coli [5] = experiment: Inhibitory activity against gyrase supercoiling activity from Escherichia coli
Method in brief: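 Inhibition of DNA gyrase supercoiling activity, by a previously described protocol with slight modifications. IC50 derived by densitometric quantification of the supercoiled DNA peak in an agarose gel.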

Enterobacter cloacae = experiment: Antibacterial activity tested against Enterobacter cloacae OMNFI 174
Bacteria = experiment: Geometric mean of antibacterial activity (Gram +ve bacteria) of the compound
Method in brief: (§2)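 Geometric means calculated from agar-dilution MICs (µg/mL), taken separately across the five Gram-positive and the eight Gram-negative panel strains.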

[6] = Geometric mean of antibacterial activity (Gram -ve bacteria) of the compound; method in brief: as §2
Klebsiella pneumoniae = experiment: Antibacterial activity tested against Klebsiella pneumoniae (Klebsiella pneumoniae) ATCC 10031; method in brief: as §1
Proteus vulgaris = experiment: Antibacterial activity tested against Proteus vulgaris CNUR 5; method in brief: as §1
Providencia stuartii = experiment: Antibacterial activity tested against Providencia stuartii CNUR 5; method in brief: as §1
Pseudomonas aeruginosa = experiment: Antibacterial activity tested against P. ae (Pseudomonas aeruginosa) ATCC 9027; method in brief: as §1
Shigella = experiment: Antibacterial activity tested against Shigella enteritidis; method in brief: as §1
Staphylococcus aureus [7] = experiment: Antibacterial activity against Staphylococcus aureus ATCC 6538; method in brief: as §1
Staphylococcus aureus [8] = experiment: Antibacterial activity against Staphylococcus aureus MPR 5; method in brief: as §1
Staphylococcus aureus [9] = experiment: Antibacterial activity tested against Staphylococcus aureus Methicillin-and Ciprofloxacin resistants; Range is 2-4 ug/mL
Streptococcus pneumoniae [10] = experiment: Antibacterial activity tested against Streptococcus pneumoniae
Staphylococcus aureus [11] = experiment: Antibacterial activity tested against Staphylococcus aureus; Range is 0.06-0.13 ug/mL
Enterococcus faecalis [12] = experiment: Antibacterial activity tested against Streptococcus faecalis LEP Br; method in brief: as §1
[13] = system: Staphylococcus epidermidis; experiment: Antibacterial activity tested against Staphylococcus epidermidis CPHL A2; method in brief: as §1
[14] = system: Staphylococcus epidermidis; experiment: Antibacterial activity tested against Staphylococcus epidermidis HCF Berset C; method in brief: as §1
Enterococcus faecium [15] = experiment: Antibacterial activity tested against Enterococcus faecium; Range is 1-2 ug/mL
Enterococcus faecalis [16] = experiment: Antibacterial activity tested against Enterococcus faecalis; Range is 0.13-0.5 ug/mL
Streptococcus pneumoniae [17] = experiment: Antibacterial activity tested against Streptococcus pneumoniae; Range is 1-2 ug/mL
Staphylococcus aureus [18] = experiment: Antibacterial activity tested against Staphylococcus aureus; Range is 0.016-0.13 ug/mL
Enterococcus faecium [19] = experiment: Antibacterial activity tested against Enterococcus faecium; Range is 0.06-1 ug/mL
Mus musculus [20] = experiment: Efficacy against Septicemia caused by Staphylococcus aureus in mice by Oral administration
Method in brief: (§3)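 S. aureus Smith ATCC19636, overnight brain-heart infusion culture diluted in 5% mucin, given i.p. (0.5 mL) to male and female CD-1 mice (18-22 g). Single s.c. or oral dose within 10 min of infection, drug in DMSO/0.5% methocel or as suspension. 3-5 dose groups of six mice; ED50 with 95% limits by Spearman-Kärber from day-7 survival.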

Staphylococcus aureus [21] = experiment: Antibacterial activity tested against Staphylococcus aureus Methicillin-and Ciprofloxacin resistants; Range is 0.05-1 ug/mL
Staphylococcus aureus [22] = experiment: Antibacterial activity tested against Staphylococcus aureus; Range is 0.004-0.03 ug/mL
Mus musculus [23] = experiment: Efficacy against Septicemia caused by Staphylococcus aureus in mice by subcutaneous administration; details: sc; method in brief: as §3
Mus musculus [24] = organism: Mus musculus; experiment: Minimum inhibitory concentration against Septicemia caused by Staphylococcus aureus in mice

SMILES	MIC (Escherichia coli [2])	MIC (Enterococcus faecalis [3])	MIC (Escherichia coli [4])	IC50 (Escherichia coli [5])	MIC (Enterobacter cloacae)	Geometric mean (Bacteria)	Geometric mean [6]	MIC (Klebsiella pneumoniae)	MIC (Proteus vulgaris)	MIC (Providencia stuartii)	MIC (Pseudomonas aeruginosa)	MIC (Shigella)	MIC (Staphylococcus aureus [7])	MIC (Staphylococcus aureus [8])	MIC (Staphylococcus aureus [9])	MIC (Streptococcus pneumoniae [10])	MIC (Enterococcus faecalis [12])	MIC [13]	MIC [14]	further results
Cc1c(N2C[C@@H](C)O[C@@H](C)C2)c(N)cc2c(=O)c(C(=O)O)cn(C3CC3)c12	0.008 µg/mL (≈ 0.0215 µM)	0.05 µg/mL (≈ 0.135 µM)	0.008 µg/mL (≈ 0.0215 µM)	> 50 µg/mL	1 µg/mL (≈ 2.69 µM)	0.107	0.336	0.08 µg/mL (≈ 0.215 µM)	8 µg/mL (≈ 21.5 µM)	1 µg/mL (≈ 2.69 µM)	4 µg/mL (≈ 10.8 µM)	1 µg/mL (≈ 2.69 µM)	0.03 µg/mL (≈ 0.0808 µM)	0.03 µg/mL (≈ 0.0808 µM)	2 µg/mL (≈ 5.38 µM)	2 µg/mL (≈ 5.38 µM)	1 µg/mL (≈ 2.69 µM)	0.125 µg/mL (≈ 0.337 µM)	0.125 µg/mL (≈ 0.337 µM)	MIC (Enterococcus faecium [1]): 1 µg/mL (≈ 2.69 µM); MIC (Staphylococcus aureus [11]): 0.06 µg/mL (≈ 0.162 µM)
Cc1c(N2CCCCC2)c(N)cc2c(=O)c(C(=O)O)cn(C3CC3)c12	0.03 µg/mL (≈ 0.0879 µM)	–	0.03 µg/mL (≈ 0.0879 µM)	3.22 µg/mL (≈ 9.43 µM)	0.25 µg/mL (≈ 0.732 µM)	0.123	0.225	0.03 µg/mL (≈ 0.0879 µM)	8 µg/mL (≈ 23.4 µM)	0.5 µg/mL (≈ 1.46 µM)	1 µg/mL (≈ 2.93 µM)	0.25 µg/mL (≈ 0.732 µM)	0.06 µg/mL (≈ 0.176 µM)	0.06 µg/mL (≈ 0.176 µM)	2 µg/mL (≈ 5.86 µM)	–	0.5 µg/mL (≈ 1.46 µM)	0.125 µg/mL (≈ 0.366 µM)	0.125 µg/mL (≈ 0.366 µM)	MIC (Enterococcus faecium [15]): 1 µg/mL (≈ 2.93 µM); MIC (Enterococcus faecalis [16]): 0.5 µg/mL (≈ 1.46 µM); MIC (Streptococcus pneumoniae [17]): 1 µg/mL (≈ 2.93 µM); MIC (Staphylococcus aureus [18]): 0.016 µg/mL (≈ 0.0469 µM)
Cc1c(N2CCc3ccccc3C2)c(N)cc2c(=O)c(C(=O)O)cn(C3CC3)c12	0.008 µg/mL (≈ 0.0205 µM)	0.06 µg/mL (≈ 0.154 µM)	0.008 µg/mL (≈ 0.0205 µM)	3.58 µg/mL (≈ 9.19 µM)	0.25 µg/mL (≈ 0.642 µM)	0.024	0.105	0.06 µg/mL (≈ 0.154 µM)	2 µg/mL (≈ 5.14 µM)	0.06 µg/mL (≈ 0.154 µM)	0.5 µg/mL (≈ 1.28 µM)	0.25 µg/mL (≈ 0.642 µM)	0.008 µg/mL (≈ 0.0205 µM)	0.008 µg/mL (≈ 0.0205 µM)	–	0.13 µg/mL (≈ 0.334 µM)	0.25 µg/mL (≈ 0.642 µM)	0.016 µg/mL (≈ 0.0411 µM)	0.03 µg/mL (≈ 0.077 µM)	MIC (Enterococcus faecium [19]): 0.06 µg/mL (≈ 0.154 µM); ED50 (Mus musculus [20]): 5 mg/kg; MIC (Staphylococcus aureus [21]): 0.05 µg/mL (≈ 0.128 µM); MIC (Staphylococcus aureus [22]): 0.004 µg/mL (≈ 0.0103 µM); ED50 (Mus musculus [23]): 1.3 mg/kg; MIC (Mus musculus [24]): 0.016 µg/mL (≈ 0.0411 µM)

Source: ChEMBL document CHEMBL1129660, “Studies on 6-aminoquinolones: synthesis and antibacterial evaluation of 6-amino-8-methylquinolones” (J Med Chem, 1996)
